Experimental data reported in ChEMBL document CHEMBL4406854, “Synthesis and in-vitro anti-HIV-1 evaluation of novel pyrazolo[4,3-c]pyridin-4-one derivatives” (Eur J Med Chem, 2019).
The source made the active and inactive calls. The rule behind the calls is not given here.

Assays:
[1] = Cytotoxicity against human TZM-bl cells assessed as reduction in cell viability incubated for 48 hrs by MTT assay; type: cell-based
Summary of the method: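 TZM-bl cells (10^4/well) were seeded overnight at 37 °C in humidified 5% CO2. Serial two-fold dilutions were added, with AZT as control, for 48 h. Viability was read by MTT, and CC50 (concentration leaving 50% of cells viable) was obtained by non-linear regression.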

[2] = test system: Human immunodeficiency virus 1; assay: Antiviral activity against HIV1 VB59 infected in human TZM-bl cells incubated for 48 hrs by bright Glo-luciferase reporter gene assay; type: functional, organism-based; settings: Human immunodeficiency virus 1, VB59, TZM-bl
Summary of the method: (§1)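 TZM-bl cells (10^4/well, seeded the day before) were infected with pre-titrated HIV-1 VB59 or UG070 stocks for 2 h. Serial two-fold dilutions at sub-toxic concentrations were then added, with AZT as control, for 48 h. Britelite plus luciferase substrate was added and RLU measured. IC50 was derived from percent inhibition against infected untreated and uninfected controls.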

[3] = Therapeutic index, ratio of CC50 for human PBMC cells to IC50 for antiviral activity against HIV1 VB51 infected in human PBMC cells
[4] = Therapeutic index, ratio of CC50 for human TZM-bl cells to IC50 for antiviral activity against HIV1 N119 infected in human TZM-bl cells; type: toxicity, cell-based; settings: read-out: Ratio CC50/IC50
Summary of the method: (§2)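 TI = CC50/IC50. CC50 came from TZM-bl cells (10^4/well) exposed to serial two-fold dilutions for 48 h at 37 °C, 5% CO2, with MTT viability and non-linear regression fitting. IC50 came from TZM-bl cells infected 2 h, treated with sub-toxic two-fold dilutions for 48 h, with luciferase RLU read-out.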

[5] = test system: Human immunodeficiency virus 1; assay: Antiviral activity against HIV1 N119 infected in human TZM-bl cells incubated for 48 hrs by bright Glo-luciferase reporter gene assay; type: functional, organism-based; settings: Human immunodeficiency virus 1, N119, TZM-bl
Summary of the method: (§3)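 TZM-bl cells (HeLa-derived, expressing CD4/CXCR4/CCR5, with an LTR-driven luciferase reporter) were seeded at 10^4 cells/well overnight. Cells were infected with pre-titrated virus for 2 h, then given serial two-fold dilutions of sub-toxic compound concentrations and incubated 48 h. Luciferase substrate was added and RLU read. IC50 was taken from percent inhibition versus infected untreated controls. NVP and AZT served as controls.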

[6] = Cytotoxicity against human PBMC cells assessed as reduction in cell viability incubated for 5 days by MTT assay; type: cell-based
Summary of the method: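 PBMCs (0.2×10^6 cells/well) were activated with PHA-p (5 µg/mL) and IL-2 (5 U/mL) and exposed to serial two-fold compound dilutions at 37 °C, 5% CO2, for 5 days. Viability was measured by MTT and CC50 calculated.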

[7] = test system: Human immunodeficiency virus 1; assay: Antiviral activity against HIV1 VB51 infected in human PBMC cells incubated for 5 days by bright Glo-luciferase reporter gene assay; type: functional, organism-based; settings: Human immunodeficiency virus 1, VB51, 120 h
Summary of the method: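 PBMCs (0.2×10^6 cells/well) were activated with PHA-p (5µg/mL) and IL-2 (5U/mL). Sub-toxic concentrations, chosen from a 5-day MTT CC50 at 37 °C in 5% CO2, were used against R5-tropic HIV-1 VB51.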

[8] = test system: Human immunodeficiency virus 1; assay: Antiviral activity against HIV1 NL4.3 infected in human TZM-bl cells measured upto 10 hrs by bright Glo-luciferase reporter gene assay; type: functional, organism-based
Summary of the method: (§4)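 Time-of-addition: TZM-bl cells seeded at 10^4 cells/well and incubated overnight, then infected with HIV-1 NL4.3 (400 TCID50) in complete DMEM containing […] DEAE-dextran. Compounds and reference antiretrovirals were applied at five times their IC50 at 0, 1, 2, 3, 4, 6, 8, 10, 18 and 24 h post infection. Luciferase (RLU) was read 48 h post infection, in triplicate, as mean±SD.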

[9] = Therapeutic index, ratio of CC50 for human TZM-bl cells to IC50 for antiviral activity against HIV1 VB59 infected in human TZM-bl cells; type: toxicity, cell-based; settings: read-out: Ratio CC50/IC50
Summary of the method: (§5)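 TI = CC50/IC50. CC50 came from 48 h MTT viability of TZM-bl cells. IC50 came from 48 h luciferase read-out in TZM-bl cells infected for 2 h with HIV-1 UG070 or VB59 and then treated with two-fold dilutions at sub-toxic concentrations.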

[10] = test system: Human immunodeficiency virus 1; assay: Antiviral activity against HIV1 92/BR/018 infected in human TZM-bl cells incubated for 48 hrs by bright Glo-luciferase reporter gene assay; type: functional, organism-based; settings: Human immunodeficiency virus 1, 92/BR/018, TZM-bl; summary of the method: as §3
[11] = Therapeutic index, ratio of CC50 for human TZM-bl cells to IC50 for antiviral activity against HIV1 92/BR/018 infected in human TZM-bl cells; type: toxicity, cell-based; settings: read-out: Ratio CC50/IC50; summary of the method: as §2
[12] = test system: Human immunodeficiency virus 1; assay: Antiviral activity against HIV1 UG070 infected in human TZM-bl cells incubated for 48 hrs by bright Glo-luciferase reporter gene assay; type: functional, organism-based; settings: Human immunodeficiency virus 1, UG070, TZM-bl; summary of the method: as §1
[13] = test system: Human immunodeficiency virus 1; assay: Antiviral activity against HIV1 NARI-DR infected in human TZM-bl cells incubated for 48 hrs by bright Glo-luciferase reporter gene assay; type: functional, organism-based; settings: Human immunodeficiency virus 1, NARI-DR; summary of the method: as §3
[14] = Therapeutic index, ratio of CC50 for human TZM-bl cells to IC50 for antiviral activity against HIV1 NARI-DR infected in human TZM-bl cells; type: toxicity, cell-based; settings: read-out: Ratio CC50/IC50; summary of the method: as §2
[15] = Therapeutic index, ratio of CC50 for human TZM-bl cells to IC50 for antiviral activity against HIV1 UG070 infected in human TZM-bl cells; type: toxicity, cell-based; settings: read-out: Ratio CC50/IC50; summary of the method: as §5
[16] = test system: Human immunodeficiency virus 1; assay: Antiviral activity against HIV1 NL4.3 infected in human TZM-bl cells measured upto 3 hrs by bright Glo-luciferase reporter gene assay; type: functional, organism-based; summary of the method: as §4

Structure (SMILES)	CC50 at 48 h [1]	IC50 [2]	selectivity ratio [9]	further results
Cc1cc2c(cnn2-c2ccc(C(F)(F)F)cc2)c(=O)[nH]1	100 µM	> 171 µM		
Cc1cc2c(cnn2-c2cc(F)cc(F)c2)c(=O)[nH]1	130 µM	> 192 µM		
Cc1cc(C)cc(-n2ncc3c(=O)[nH]c(C)cc32)c1	679 µM	3.67 µM	185	selectivity ratio [3]: 68; selectivity ratio [4]: 210; IC50 [5]: 3.24 µM; CC50 at 120 h [6]: 0.592 mM; IC50 [7]: 8.65 µM; Activity [8]: Active; IC50 [10]: 7.42 µM; selectivity ratio [11]: 91; IC50 [12]: 2.79 µM; IC50 [13]: 2.53 µM; selectivity ratio [14]: 268; selectivity ratio [15]: 243; Activity [16]: Active
Cc1cc2c(cnn2-c2cccc(Br)c2)c(=O)[nH]1	72.6 µM	139 µM	0.52	
Cc1ccc(-n2ncc3c(=O)[nH]c(C)cc32)cc1	383 µM	58.1 µM	6.6	IC50 [12]: 229 µM; selectivity ratio [15]: 1.67
Cc1ccnc2c1NC(=O)c1cccnc1N2C1CC1 [NEVIRAPINE]				selectivity ratio [3]: 5280; selectivity ratio [4]: 4.3; IC50 [5]: 140 µM; CC50 at 120 h [6]: 1 mM; IC50 [7]: 0.19 µM; IC50 [10]: 0.3 µM; selectivity ratio [11]: 1990; IC50 [13]: 232 µM; selectivity ratio [14]: 2.6
Cc1cc2c(cnn2-c2ccc(Cl)cc2)c(=O)[nH]1	260 µM	> 193 µM		
Cc1cn([C@H]2C[C@H](N=[N+]=[N-])[C@@H](CO)O2)c(=O)[nH]c1=O [ZIDOVUDINE]	872 µM			CC50 at 120 h [6]: 1.07 mM
Cc1cc2c(cnn2-c2ccc(C)c(C)c2)c(=O)[nH]1	93.4 µM	126 µM	0.74	
COc1cccc(-n2ncc3c(=O)[nH]c(C)cc32)c1	553 µM	247 µM	2.24	IC50 [12]: > 196 µM
Cc1cc2c(cnn2-c2ccc(F)c(F)c2)c(=O)[nH]1	133 µM	> 192 µM		
Cc1cc2c(cnn2-c2cc(Cl)cc(Cl)c2)c(=O)[nH]1	93.5 µM	> 171 µM		
Cc1cc2c(cnn2-c2ccc(Br)cc2)c(=O)[nH]1	79.8 µM	138 µM	0.58	
Cc1cc2c(cnn2-c2cccc(F)c2)c(=O)[nH]1	159 µM	> 206 µM		
Cc1cc2c(cnn2-c2ccc(C(C)(C)C)cc2)c(=O)[nH]1	45.9 µM	> 178 µM		
Cc1cc2c(cnn2-c2ccccc2)c(=O)[nH]1	708 µM	121 µM	5.86	IC50 [12]: 444 µM
Cc1cc2c(cnn2-c2cccc(C(F)(F)F)c2)c(=O)[nH]1	34.1 µM	128 µM		
Cc1cc2c(cnn2-c2ccc(Cl)c(Cl)c2)c(=O)[nH]1	93.5 µM	> 171 µM		
